In brackets after ≈: the same amount, converted by molar mass.
Assays:
anti-AZN mAb = assay: indirect ICA; assay type: binding, mouse; conditions: pork extract; strip reader standard curve
In short: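 AZN standard spiked into treated pork samples at 8, 4, 2, 1, 0.5, 0.25 and 0 ng/g. A set amount of mAb is added to the sample well and held 5 min at room temperature before strip insertion. The T line is AZL-SA-OVA, the C line mouse IgG, and the conjugate pad AuNP-goat anti-mouse IgG.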

mAb against AZN (35D1D2) = assay: indirect competitive ELISA; assay type: binding, mouse; conditions: ic-ELISA; for Cross-reactivity: CR = IC50 of AZN / IC50 of related analyte × 100; for IC50: coating antigen 0.23 and mAb 0.38 µg/mL

Compound | IC50, indirect ICA (anti-AZN mAb) [ng/g] | Cross-reactivity (mAb against AZN (35D1D2)) [%] | IC50 (mAb against AZN (35D1D2))
O=C(CCCN1CCN(c2ccccn2)CC1)c1ccc(F)cc1 [AZN, Azaperone] | 0.74 | 100 | 0.35 ng/mL (≈ 1.07 nM)
CC(C)NCC(O)COc1cccc2[nH]c3ccccc3c12 (stereo not drawn) [CAR, carazolol] | – | <0.035 | ˃1000 ng/mL
CN(C)CCCN1c2ccccc2Sc2ccc(Cl)cc21 [CHL, Chlorpromazine] | – | <0.035 | ˃1000 ng/mL
O=C(CCCN1CC=C(n2c(=O)[nH]c3ccccc32)CC1)c1ccc(F)cc1 [DRO, Droperidol] | – | <0.035 | ˃1000 ng/mL
O=C(CCCN1CCC(O)(c2ccc(Cl)cc2)CC1)c1ccc(F)cc1 [HAL, haloperidol] | – | <0.035 | –
Cc1cccc(C)c1N=C1NCCCS1 [XYL, xylazine] | – | <0.035 | ˃1000 ng/mL
